# Compound activity as filed in PubChem.
# Compounds with a hit are over-represented: about 3.2% of the library has one in this group of screens.
# Apaf1 inhib = inhibitors of human Apaf-1 apoptosome; O14727; inhibition, % at 20 µM; 330,000 tested, 0.71% active; reconstituted apoptosome caspase-3 activity, DEVD-Rh110 fluorescence; active = inhibition of at least 40% at 20 µM;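 note: plate controls were DMSO wells for no effect and DEVD-CHO caspase inhibitor wells for full effect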
#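 Material: reconstituted apoptosome with Apaf-1, cytochrome c, caspase-9, procaspase-3, dATP / Buffer or medium: pH 7.5 Hepes buffer with CHAPS, BSA, DTT / Also added: cytochrome c with DEVD-Rh110 / Schedule: compound with Apaf-1, dATP, procaspase-3 30 min, then 50 min reaction, room temperature / Technique: rhodamine 110 fluorescence at Ex 480/Em 540 nm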
# MEKK2 mut-MEK5 = signal of MEK5 binding to mutant human MEKK2 PB1 domain. bead flow cytometry, Alexa488-MEK5 binding to MEKK2 mutant. percent response, % at 10 µM. 290,000 tested, 0.35% active. AID 1530; in the data active = percent response above about 24%, passing the limit was not always enough
# UBC13 polyUb = human UBC13 polyubiquitination inhibition; UBC13 polyubiquitin chain formation, TR-FRET; inhibition, % at 20 µM; AID 485273; 330,000 tested, 0.47% active; P61088; in the data active = inhibition above about 45%, passing the limit was not always enough
# DSG3 Ab inh = human desmoglein-3 autoantibody binding inhibition; binding (percent of control), % at 10 µM; DSG3-coupled beads, scFv-anti-DSG3-GFP binding, flow cytometry; active compounds read low; P32926; 310,000 tested, 0.48% active;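 active = binding more than 3 SD below its plate's average and above zero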;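 note: hits lower antibody fragment binding to DSG3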
# MEKK2wt PB1 HTS = raises or lowers MEK5 binding to wildtype human MEKK2 PB1 domain | bead flow cytometry, Alexa488-MEK5 binding to MEKK2 WT; actives lie on both sides | binding response (% of control), % at 10 µM | 290,000 tested, 1.1% active; in the data active = binding response below about 67% or above about 130%
# MEKK3 PB1 HTS = modulators (inhibitors or enhancers) of MEK5 binding to human MEKK3 PB1 domain. bead-based flow cytometry, Alexa488-MEK5 binding to MEKK3; actives lie on both sides; 0 = blocked by unlabeled MEK5, 100 = vehicle. Q99759. AID 1529. 290,000 tested, 1.4% active. binding response (% of control), % at 10 µM;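 active = binding response more than 3 SD above or below the average of its plate-row segment, actives on both sides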;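 note: Alexa488 bead fluorescence after subtracting the streptavidin-only scavenger bead signal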
# Target sequence (Q99759 whole entry, looked up, the tested form may be a part): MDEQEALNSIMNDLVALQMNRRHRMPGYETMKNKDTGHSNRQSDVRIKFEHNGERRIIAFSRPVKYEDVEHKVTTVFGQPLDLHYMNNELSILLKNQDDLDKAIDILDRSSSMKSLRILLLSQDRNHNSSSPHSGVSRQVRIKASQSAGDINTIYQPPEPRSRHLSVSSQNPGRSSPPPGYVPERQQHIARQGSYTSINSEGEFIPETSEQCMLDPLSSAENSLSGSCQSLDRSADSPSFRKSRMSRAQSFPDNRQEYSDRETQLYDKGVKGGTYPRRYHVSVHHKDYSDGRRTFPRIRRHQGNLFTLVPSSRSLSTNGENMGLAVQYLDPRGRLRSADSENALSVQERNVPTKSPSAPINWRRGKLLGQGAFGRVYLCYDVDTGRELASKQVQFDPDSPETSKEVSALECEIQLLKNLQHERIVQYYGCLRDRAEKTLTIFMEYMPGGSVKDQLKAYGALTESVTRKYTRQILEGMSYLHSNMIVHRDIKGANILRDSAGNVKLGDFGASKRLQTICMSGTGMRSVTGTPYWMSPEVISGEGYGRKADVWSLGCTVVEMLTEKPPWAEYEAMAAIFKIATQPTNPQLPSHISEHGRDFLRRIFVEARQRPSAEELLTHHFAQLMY
# MEKK2wt confirm = raises or lowers MEK5 binding to wildtype human MEKK2, retest | shares compounds with MEKK3 PB1 HTS | bead flow cytometry, Alexa488-MEK5 binding to MEKK2 WT; actives lie on both sides | binding response (% of control), % at 10 µM | 5,900 tested, 2.4% active; in the data active = binding response below about 16% or above about 210%; inactive = in between
# MEKK2mut confirm = signal of MEK5 binding to mutant human MEKK2, retest; 5,900 tested, 2% active; bead flow cytometry, Alexa488-MEK5 binding to MEKK2 mutant; percent response, % at 10 µM; shares compounds with MEKK3 PB1 HTS; in the data active = percent response mostly above about 71%, no sharp cut-off; inactive = mostly below about 38%;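 note: higher means compound restores mutant binding toward wildtype level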
# MEKK3-MEK5 inh = confirmation of inhibitors of MEK5 binding to human MEKK3 | bead flow cytometry, Alexa488-MEK5 binding to MEKK3; active compounds read low | 5,900 tested, 1.8% active | AID 1894 | binding response (% of control), % at 10 µM | shares compounds with MEKK3 PB1 HTS;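 active = binding response below 72% of control, or above a set upper limit, though filed actives all read lower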;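 note: 100% = DMSO only wells and 0% = binding blocked by excess unlabeled MEK5; lower values mean stronger disruption of MEK5 binding to MEKK3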
# Active calls of the source: *; · = not tested or not shown; + = active, no number; ! = a repeat was not active; [ ] = remark or other dose.
SMILES,Apaf1 inhib,MEKK2 mut-MEK5,UBC13 polyUb,DSG3 Ab inh,MEKK2wt PB1 HTS,MEKK3 PB1 HTS,MEKK2wt confirm,MEKK2mut confirm,MEKK3-MEK5 inh
Cc1cc(C)nc(NNC(=O)c2ccccc2O)n1,4,1,11,104,111,129*,104,3,103
CN1CCN(C(=O)C2CC(=O)N(c3ccc(Cl)cc3)C2)CC1 (stereo not drawn),2,2,2,95,97,101,·,·,·
Cc1ccc(/C=N/NS(=O)(=O)c2ccc([N+](=O)[O-])cc2)o1,-1,1,0,99,106,134*,107,4,101
C[C@@H]1CN([C@H](C)CO)C(=O)CCCn2nncc2CO[C@H]1CN(C)S(=O)(=O)c1cccc(C#N)c1,·,·,·,105,·,·,·,·,·
CC(NC(=O)C(=O)NCCC1=CCCCC1)c1ccccc1 (stereo not drawn),9,0,-3,·,105,139*,98,-2,98
COc1ccc(-c2nnc(OCc3ccccc3)c3ccccc23)cc1,8,0,-5,98,104,129*,110,9,110
CCCCCCCOC(=O)C[N+](C)(C)CCOC1CC2CCC1(C)C2(C)C (stereo not drawn),·,38,·,112,163*,100,186,49,111
Cc1nc(SCCc2nc3ccccc3[nH]2)c2oc3ccccc3c2n1,-2,·,6,98,·,·,·,·,·
Cc1ccc(C2(C)NC(=O)N(CC(=O)Nc3c(C)n(C)n(-c4ccccc4)c3=O)C2=O)cc1 (stereo not drawn),0,20,3,89,131,106,·,·,·
CC(C)NC(=O)NC(=O)CSc1nnc(-c2c[nH]c3ccccc23)o1,18,10,6,·,107,105,·,·,·
CCC(c1nnc(SCC(=O)Nc2ccc(NC(C)=O)cc2)n1Cc1ccccc1)N(C)C (stereo not drawn),-2,-2,-8,102,104,100,·,·,·
Cn1ccnc1C(=O)C1CCCN(Cc2cn[nH]c2-c2ccc(-c3ccccc3)cc2)C1 (stereo not drawn),1,30,21,88,148*,116,109,2,99
Cc1ccc(NC(=O)C2(c3cccs3)CCOCC2)cc1C,0,-1,4,110,96,69*[inhibitor],97,-2,98
CCN(Cc1ccccc1)S(=O)(=O)c1ccc(C(=O)N(CCCN(C)C)c2nc3c(C)c(C)ccc3s2)cc1,33,·,15,113,·,·,·,·,·
CCOc1ncccc1C(=O)OCC(=O)Nc1ccc(C(N)=O)cc1,-12,6,-6,99,106,104,·,·,·
Cc1nnc(SCC(N)=O)n1CCc1ccccc1,9,2,-9,·,110,136*,97,-2,100
Cc1cccc(N2C(=O)c3cccc(Oc4ccc(Cl)cc4)c3C2=O)c1,16,0,4,84,104,130*,99,-4,104
COC(=O)c1ccc(CSc2nnc(-c3ccc4c(c3)OCO4)n2-c2ccccc2)o1,15,4,-5,95,109,131*,104,3,105
Cc1ccccc1N(C(=O)c1csnn1)C(C(=O)NC(C)(C)C)c1ccncc1 (stereo not drawn),1,-4,4,104,89,80,·,·,·
O=C(Nc1ccc(OCC(=O)N2CCC(Cc3ccccc3)CC2)cc1)c1ccco1,2,-6,-2,·,74,67*[inhibitor],100,-3,101
Cc1csc(SCC(=O)Nc2ccccn2)n1,8,11,3,·,106,102,·,·,·
CCc1nc(N2CCCC2C(=O)O)c2oc3ccccc3c2n1 (stereo not drawn),-1,-19,3,103,72,57*[inhibitor],100,4,100
COc1cc(/C=C/C(=O)OCC(=O)Nc2cc(C(F)(F)F)ccc2N2CCOCC2)ccc1O,8,0,1,98,104,152*,105,-1,104
O=C(NCc1ccncc1)C1CCN(S(=O)(=O)c2cccc(C(F)(F)F)c2)CC1,6,0,5,98,98,95,·,·,·
CC(N)C(=O)NC(C(=O)N1CCCC1C(=O)NC(c1ccccc1)c1ccccc1)C(C)C (stereo not drawn),5,·,11,104,·,·,·,·,·
SMILES,Apaf1 inhib,MEKK2 mut-MEK5,UBC13 polyUb,DSG3 Ab inh,MEKK2wt PB1 HTS,MEKK3 PB1 HTS,MEKK2wt confirm,MEKK2mut confirm,MEKK3-MEK5 inh
CCOC(=O)c1cnc2c(ccc3ccccc32)c1NCCCN(C)C,10,9,23,118,151*,111,129,16,102
O=C(Nc1c(C(=O)C2CC2)oc2ccccc12)c1ccc(Cl)cc1,9,1,30,·,111,145*,102,5,102
CC(C)n1cc(CN2CCN(C)C(CCO)C2)c2ccccc21 (stereo not drawn),1,24*,-7,102,112,110,104,3,105
CCCCCCOc1ccc(NC(=O)CC2C(=O)N(CC)C(=S)N2Cc2ccco2)cc1 (stereo not drawn),15,3,-8,132,141*,110,111,3,107
O[C@@H]1CN(Cc2cccs2)[C@@H](c2ccccc2)C[C@H]1n1cc(C2CC2)nn1,·,·,·,110,·,·,·,·,·
FC(F)(F)c1nnc2ccc(N3CCCCCC3)nn12,9,-14,-2,·,91,81*[inhibitor],98,-2,100
COc1cccc(/C=C/C(=O)NCc2ccc3c(c2)OCO3)c1,8,-9,-4,113,101,102,·,·,·
CC1(NC(=O)Cc2c(F)cccc2Cl)CCS(=O)(=O)C1 (stereo not drawn),-7,·,2,·,·,·,·,·,·
CC(C)(C)c1ccc(/C=N/NC(=O)c2ccccn2)cc1,-4,86*,-9,107,·,87,108,4,105
CCCCn1c(NC(=O)c2ccccc2)c(C#N)c2nc3ccccc3nc21,·,·,·,90,·,·,·,·,·
Cc1nn2c(=O)cc(COC(=O)c3c(F)cccc3Cl)nc2s1,12,·,6,100,·,·,·,·,·
CC(C)c1ccc(C2N3CC4([N+](=O)[O-])CN2CC([N+](=O)[O-])(C3)C4(C)C)cc1 (stereo not drawn),-14,-1,7,107,95,71*[inhibitor],95,-8,96
CCc1nc(N2CCN(C(=O)CCl)CC2)c2c3c(sc2n1)CC(C)CC3 (stereo not drawn),19,39*,31,121,153*,111,141,25,100
Cc1ccc(S(=O)(=O)N(C)C)cc1NC(=O)COC(=O)c1ccc2ccccc2n1,-12,·,7,·,·,·,·,·,·
CN1CCN(Cc2nc3ccccc3c(=O)n2Cc2nc(-c3ccc4ccccc4c3)cs2)CC1,·,51*,·,102,195*,108,153,25,104
